Tests used:
[1] = target: T1, Gonadotropin-releasing hormone receptor (Homo sapiens, UniProt P30968); assay: In vitro ability to inhibit des-Gly[125I-Tyr, DLeu, NMeLeu,Pro-NEt]-GnRH radioligand binding to the cloned human GnRH receptor stably expressed in HEK293 cells; type: cell-based
T1 sequence (P30968 whole entry): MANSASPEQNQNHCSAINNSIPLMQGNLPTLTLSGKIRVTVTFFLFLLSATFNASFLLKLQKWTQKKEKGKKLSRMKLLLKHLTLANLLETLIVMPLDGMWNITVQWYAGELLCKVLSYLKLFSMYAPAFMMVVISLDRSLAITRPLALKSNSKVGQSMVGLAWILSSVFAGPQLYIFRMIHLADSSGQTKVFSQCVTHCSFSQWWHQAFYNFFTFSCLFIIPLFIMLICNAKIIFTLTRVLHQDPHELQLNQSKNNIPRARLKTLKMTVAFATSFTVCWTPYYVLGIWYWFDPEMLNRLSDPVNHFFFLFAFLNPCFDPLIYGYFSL
Procedure, shortened: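 A standard antagonist on each plate controlled for plate-to-plate variation. Key compounds were run in three to eight independent experiments.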

[2] = Intrinsic clearance in human liver microsomes(HLM) for metabolic stability; type: ADME, Microsome; conditions: read-out: CI

Row | Ki [1] | CLint scaled [2] | Structure (SMILES)
1 | 9 nM |  | COc1cccc(-n2c(=O)n(Cc3c(F)cccc3F)c(=O)n(C[C@H](N)c3ccccc3)c2=O)c1F
2 | 28 nM |  | COc1cccc(-n2c(=O)n(Cc3c(F)cccc3F)c(=O)n(CC(CN)c3ccccc3)c2=O)c1 (centres undefined)
3 | 66 nM |  | COc1cccc(-n2c(=O)n(CCC(N)c3cccc(F)c3)c(=O)n(Cc3c(F)cccc3F)c2=O)c1 (centres undefined)
4 | 1500 nM |  | COc1cccc(-n2c(=O)n(CC[C@H](N)CC(C)C)c(=O)n(Cc3c(F)cccc3F)c2=O)c1F
5 | 75 nM |  | COc1cccc(-n2c(=O)n(CCC(N)c3ccccc3C)c(=O)n(Cc3c(F)cccc3F)c2=O)c1 (centres undefined)
6 | 5 nM |  | COc1cccc(-n2c(=O)n(Cc3c(F)cccc3Cl)c(=O)n(C[C@H](N)c3ccccc3)c2=O)c1F
7 | 27 nM |  | COc1cccc(-n2c(=O)n(CCC(N)c3cccs3)c(=O)n(Cc3c(F)cccc3F)c2=O)c1 (centres undefined)
8 | 70 nM |  | COc1cccc(-n2c(=O)n(CCC(N)c3ccccc3)c(=O)n(Cc3c(F)cccc3F)c2=O)c1 (centres undefined)
9 | 29 nM |  | COc1cccc(-n2c(=O)n(Cc3ccccc3C)c(=O)n(C[C@H](N)c3ccccc3)c2=O)c1F
10 | 83 nM |  | COc1cccc(-n2c(=O)n(CCC(N)c3ccc(F)cc3)c(=O)n(Cc3c(F)cccc3F)c2=O)c1 (centres undefined)
11 | > 10000 nM |  | COc1cccc(-n2c(=O)n(CC3CCCCC3)c(=O)n(C[C@H](N)c3ccccc3)c2=O)c1F
12 | 180 nM |  | COc1cccc(-n2c(=O)n(CCC(N)c3ccccc3Cl)c(=O)n(Cc3c(F)cccc3F)c2=O)c1 (centres undefined)
13 | 630 nM |  | COc1cccc(-n2c(=O)n(C[C@H](N)c3ccccc3)c(=O)n(C(C)c3c(F)cccc3F)c2=O)c1F (some centres undefined)
14 | 580 nM |  | COc1cccc(-n2c(=O)n(CCC(N)c3cccnc3)c(=O)n(Cc3c(F)cccc3F)c2=O)c1 (centres undefined)
15 | 3 nM |  | COc1cccc(-n2c(=O)n(Cc3c(F)cccc3C(F)(F)F)c(=O)n(C[C@H](N)c3ccccc3)c2=O)c1F
16 | 120 nM |  | COc1ccccc1Cn1c(=O)n(C[C@H](N)c2ccccc2)c(=O)n(-c2cccc(OC)c2F)c1=O
17 | 24 nM |  | COc1cccc(-n2c(=O)n(CC[C@H](N)c3ccccc3)c(=O)n(Cc3c(F)cccc3F)c2=O)c1F
18 |  | 249 mL/min/kg | COc1cccc(-n2c(=O)n(Cc3ccccc3C#N)c(=O)n(C[C@H](N)c3ccccc3)c2=O)c1F
19 |  | 158 mL/min/kg | COc1cccc(-n2c(=O)n(Cc3c(F)cccc3Br)c(=O)n(C[C@H](N)c3ccccc3)c2=O)c1F
20 | 73 nM |  | COc1cccc(-n2c(=O)n(Cc3c(Cl)cccc3C#N)c(=O)n(C[C@H](N)c3ccccc3)c2=O)c1F
21 | 620 nM |  | COc1cccc(-n2c(=O)n(Cc3c(F)cccc3F)c(=O)n(CC(N)CC(C)C)c2=O)c1F (centres undefined)
22 | 36 nM |  | COc1cccc(-n2c(=O)n(Cc3c(Cl)cccc3Cl)c(=O)n(C[C@H](N)c3ccccc3)c2=O)c1F
23 | 800 nM |  | COc1cccc(-n2c(=O)n(CCC(N)c3ccccc3F)c(=O)n(Cc3c(F)cccc3F)c2=O)c1 (centres undefined)
24 | 20 nM |  | COc1cccc(-n2c(=O)n(Cc3ccccc3Cl)c(=O)n(C[C@H](N)c3ccccc3)c2=O)c1F
25 | 20 nM |  | COc1cccc(-n2c(=O)n(Cc3c(F)cccc3F)c(=O)n(CC(N)c3ccccc3F)c2=O)c1F (centres undefined)
26 | 120 nM |  | COc1cccc(-n2c(=O)n(Cc3c(F)cccc3F)c(=O)n(CC(N)c3ccccc3F)c2=O)c1 (centres undefined)
27 | 66 nM |  | COc1cccc(-n2c(=O)n(Cc3cccnc3Cl)c(=O)n(C[C@H](N)c3ccccc3)c2=O)c1F
28 |  | 146 mL/min/kg | COc1cccc(-n2c(=O)n(Cc3ccccc3OC(F)(F)F)c(=O)n(C[C@H](N)c3ccccc3)c2=O)c1F
29 | 11 nM |  | COc1cccc(-n2c(=O)n(Cc3ccccc3F)c(=O)n(C[C@H](N)c3ccccc3)c2=O)c1F
